Results from ChEMBL document CHEMBL1143313, “Synthesis of novel 4,6-di(substituted)amino-1,2-dihydro-1,3,5-triazine derivatives as topical antiseptic agents” (2009).

Tests used:
Type in all cases: functional
Escherichia coli [1] = test: Bactericidal activity against Escherichia coli NIHJ JC-2 preincubated for 1 min before addition of growth medium measured after 40 to 48 hrs
Staphylococcus aureus [2] = test: Bactericidal activity against Staphylococcus aureus 209PJC preincubated for 3 mins before addition of growth medium measured after 40 to 48 hrs
Staphylococcus aureus [3] = test: Antibacterial activity against Staphylococcus aureus 209PJC after 24 hrs
Method in brief: (§1)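 Value is the minimal inhibitory concentration (MIC) against the test organism, read after 24 h of incubation.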

Escherichia coli [4] = test: Bactericidal activity against Escherichia coli NIHJ JC-2 preincubated for 5 mins before addition of growth medium measured after 40 to 48 hrs
Escherichia coli [5] = test: Antibacterial activity against Escherichia coli NIHJ JC-2 after 24 hrs; method in brief: as §1
Staphylococcus aureus [6] = test: Antibacterial activity against methicillin-resistant Staphylococcus aureus 97-115 after 24 hrs
Method in brief: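 Read-out is the minimal inhibitory concentration (MIC), taken after 24 h incubation with the test organism.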

Pseudomonas aeruginosa [7] = test: Bactericidal activity against Pseudomonas aeruginosa PAO1 preincubated for 5 mins before addition of growth medium measured after 40 to 48 hrs
Escherichia coli [8] = test: Bactericidal activity against Escherichia coli NIHJ JC-2 preincubated for 3 mins before addition of growth medium measured after 40 to 48 hrs
Staphylococcus aureus [9] = test: Bactericidal activity against methicillin-resistant Staphylococcus aureus 97-115 preincubated for 1 min before addition of growth medium measured after 40 to 48 hrs
Method in brief: (§2)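 Read-out is the minimal bactericidal concentration (MBC), taken after 1, 3 and 5 min contact of compound with the test organism.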

Staphylococcus aureus [10] = test: Bactericidal activity against Staphylococcus aureus 209PJC preincubated for 1 min before addition of growth medium measured after 40 to 48 hrs
Staphylococcus aureus [11] = test: Bactericidal activity against Staphylococcus aureus 209PJC preincubated for 5 mins before addition of growth medium measured after 40 to 48 hrs
Pseudomonas aeruginosa [12] = test: Bactericidal activity against Pseudomonas aeruginosa PAO1 preincubated for 3 mins before addition of growth medium measured after 40 to 48 hrs
Pseudomonas aeruginosa [13] = test: Antibacterial activity against Pseudomonas aeruginosa PAO1; method in brief: as §1
Staphylococcus aureus [14] = test: Bactericidal activity against methicillin-resistant Staphylococcus aureus 97-115 preincubated for 5 mins before addition of growth medium measured after 40 to 48 hrs; method in brief: as §2
Pseudomonas aeruginosa [15] = test: Bactericidal activity against Pseudomonas aeruginosa PAO1 preincubated for 1 min before addition of growth medium measured after 40 to 48 hrs
Staphylococcus aureus [16] = test: Bactericidal activity against methicillin-resistant Staphylococcus aureus 97-115 preincubated for 3 mins before addition of growth medium measured after 40 to 48 hrs; method in brief: as §2

Compound | MBC (Escherichia coli [1]) | MBC (Staphylococcus aureus [2]) | MIC (Staphylococcus aureus [3]) | MBC (Escherichia coli [4]) | MIC (Escherichia coli [5]) | MIC (Staphylococcus aureus [6]) | MBC (Pseudomonas aeruginosa [7]) | MBC (Escherichia coli [8]) | MBC (Staphylococcus aureus [9]) | MBC (Staphylococcus aureus [10]) | MBC (Staphylococcus aureus [11]) | MBC (Pseudomonas aeruginosa [12]) | MIC (Pseudomonas aeruginosa [13]) | MBC (Staphylococcus aureus [14]) | MBC (Pseudomonas aeruginosa [15]) | MBC (Staphylococcus aureus [16])
CC(=O)O.CCCCCCCCCCNC1=NC(C)(C)NC(NCc2ccc(OC)cc2)=N1 | 12.5 µg/mL | 6.3 µg/mL | 0.4 µg/mL | 6.3 µg/mL | 25 µg/mL | 0.8 µg/mL | 3.1 µg/mL | 6.3 µg/mL | 25 µg/mL | 12.5 µg/mL | 3.1 µg/mL | 3.1 µg/mL | 50 µg/mL | 6.3 µg/mL | 12.5 µg/mL | 6.3 µg/mL
CC(=O)O.CCCCCCCCNC1=NC(NCCC)=NC(C)(C)N1 |  |  | 1.6 µg/mL |  | 100 µg/mL | 6.3 µg/mL |  |  |  |  |  |  | 100 µg/mL |  |  | 
CC(=O)O.CCCCCCCCNC1=NC(C)(C)NC(NCc2ccc(C(F)(F)F)cc2)=N1 | 3.1 µg/mL | 6.3 µg/mL | 0.4 µg/mL | 3.1 µg/mL | 50 µg/mL | 0.8 µg/mL | 6.3 µg/mL | 3.1 µg/mL | 6.3 µg/mL | 12.5 µg/mL | 6.3 µg/mL | 6.3 µg/mL | 25 µg/mL | 6.3 µg/mL | 12.5 µg/mL | 6.3 µg/mL
CC(=O)O.CCCCCCCCCCCNC1=NC(C)(C)NC(NCc2ccccc2)=N1 |  |  | 0.4 µg/mL |  | 100 µg/mL | 0.8 µg/mL |  |  |  |  |  |  | 100 µg/mL |  |  | 
CC(=O)O.CCCCCCCCNC1=NC(C)(C)NC(NCc2ccc(Cl)cc2)=N1 | 3.1 µg/mL | 3.1 µg/mL | 0.8 µg/mL | 1.6 µg/mL | 25 µg/mL | 0.8 µg/mL | 1.6 µg/mL | 1.6 µg/mL | 6.3 µg/mL | 3.1 µg/mL | 3.1 µg/mL | 1.6 µg/mL | 25 µg/mL | 6.3 µg/mL | 6.3 µg/mL | 6.3 µg/mL
CC(=O)O.CCCCCCCCNC1=NC(C)(C)NC(NCc2ccccc2Cl)=N1 | 3.1 µg/mL | 6.3 µg/mL | 0.8 µg/mL | 1.6 µg/mL | 25 µg/mL | 0.8 µg/mL | 1.6 µg/mL | 3.1 µg/mL | 12.5 µg/mL | 12.5 µg/mL | 6.3 µg/mL | 3.1 µg/mL | 25 µg/mL | 6.3 µg/mL | 6.3 µg/mL | 6.3 µg/mL
CC(=O)O.CCCCCCCCCNC1=NC(C)(C)NC(NCc2ccc(C)cc2)=N1 | 6.3 µg/mL | 3.1 µg/mL | 0.8 µg/mL | 1.6 µg/mL | 25 µg/mL | 0.8 µg/mL | 3.1 µg/mL | 1.6 µg/mL | 25 µg/mL | 6.3 µg/mL | 3.1 µg/mL | 3.1 µg/mL | 50 µg/mL | 12.5 µg/mL | 12.5 µg/mL | 12.5 µg/mL
CC(=O)O.CCCCCCCCNC1=NC(C)(C)NC(Nc2ccccc2)=N1 | 12.5 µg/mL | 6.3 µg/mL | 1.6 µg/mL | 6.3 µg/mL | 25 µg/mL | 1.6 µg/mL | 6.3 µg/mL | 6.3 µg/mL | 25 µg/mL | 25 µg/mL | 6.3 µg/mL | 12.5 µg/mL | 50 µg/mL | 12.5 µg/mL | 25 µg/mL | 12.5 µg/mL
CC(=O)O.CCCCCCCNC1=NC(C)(C)NC(Nc2ccccc2)=N1 |  |  | 6.3 µg/mL |  | 50 µg/mL | 6.3 µg/mL |  |  |  |  |  |  | 100 µg/mL |  |  | 
CC(=O)O.CCCCCCCCNC1=NC(C)(C)NC(NCCCCCCCC)=N1 |  |  | 0.8 µg/mL |  | 100 µg/mL | 1.6 µg/mL |  |  |  |  |  |  | > 100 µg/mL |  |  | 
CC(=O)O.CCCCCCCNC1=NC(C)(C)NC(NCCCCCCC)=N1 | 6.3 µg/mL | 6.3 µg/mL | 0.8 µg/mL | 3.1 µg/mL | 12.5 µg/mL | 0.8 µg/mL | 1.6 µg/mL | 3.1 µg/mL | 25 µg/mL | 6.3 µg/mL | 3.1 µg/mL | 1.6 µg/mL | 50 µg/mL | 12.5 µg/mL | 3.1 µg/mL | 25 µg/mL
CC(=O)O.CCCCCCCCCCNC1=NC(C)(C)NC(NCc2ccccc2)=N1 | 25 µg/mL | 6.3 µg/mL | 0.4 µg/mL | 6.3 µg/mL | 12.5 µg/mL | 0.4 µg/mL | 1.6 µg/mL | 12.5 µg/mL | 12.5 µg/mL | 6.3 µg/mL | 6.3 µg/mL | 3.1 µg/mL | 25 µg/mL | 6.3 µg/mL | 3.1 µg/mL | 6.3 µg/mL
